Measurements from ChEMBL document CHEMBL1132417, “Novel esters and amides of nonsteroidal antiinflammatory carboxylic acids as antioxidants and antiproliferative agents” (J Med Chem, 1999).

Assays:
[1] = organism: Bos taurus; test: Inhibition of [Fe(2+)]/ascorbate-induced oxidation of bovine heart membranes(antioxidant BHMLO); type: functional
Procedure, shortened: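 Bovine heart membranes (KCl-washed, 100000g pellet, 20 mg/mL protein stock in 25 mM HEPES/150 mM NaCl pH 7.4) were preincubated with compound for 30 min at 37 °C. Peroxidation was started with FeCl2/ascorbic acid and run for 15 min at 21 °C. TBARS were developed by heating at 80 °C and read at 540 nm against a malonaldehyde bis(dimethyl acetal) standard curve. IC50 by linear regression.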

[2] = Inhibition of proliferation measured by inhibition of [3H]thymidine incorporation by HMVEC-L cells; type: functional, cell-based, Homo sapiens
Procedure, shortened: (§1)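 Human lung microvascular endothelial cells (HMVEC-L, donor, passages 3–9) were grown in EGM-MV to 75–90% confluence. Cells were given compound in fresh medium at 37 °C for 18 h, then pulsed 6 h with [3H]thymidine (2.5 μCi per 200 μL). TCA-precipitated DNA was solubilised in SDS and counted by liquid scintillation. IC50 by linear regression, or % inhibition at the stated concentration.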

[3] = (§2) Compound was evaluated for in vitro inhibition of proliferation measured by inhibition of [3H]thymidine incorporation by HMVEC-L cells; type: functional, Homo sapiens; design: concentration or dose not given beside the values; procedure, shortened: as §1
[4] = tested on: HMVEC-L; test: as §2; type: functional; design: concentration or dose not given beside the values; details: Homo sapiens, dose or concentration not given here; procedure, shortened: as §1

Molecule | IC50 [1] [µM] | IC50 [2] [µM] | Inhibition [3] [%] | inhibition [4] [%]
Cc1c(C)c2c(c(C)c1O)CCC(C)(C(=O)O)O2 (stereo not drawn) [TROLOX] | 25.6 | – | 20 | –
COc1ccc2cc([C@H](C)C(=O)OCC3(C)COc4c(C)c(C)c(O)c(C)c43)ccc2c1 (stereo partly drawn) | 5.2 | 19 | – | –
COc1ccc2cc([C@H](C)COC(=O)CC3(C)CCc4c(C)c(O)c(C)c(C)c4O3)ccc2c1 (stereo partly drawn) | 4.4 | 12 | – | –
COc1ccc2cc(C(C)C(=O)OCC3(C)CCc4c(C)c(O)c(C)c(C)c4O3)ccc2c1 (stereo not drawn) | 4.36 | 11.3 | – | –
COc1ccc2cc([C@H](C)C(=O)NCC3(C)CCc4c(C)c(O)c(C)c(C)c4O3)ccc2c1 (stereo partly drawn) | 2.5 | 4.3 | – | –
COc1ccc2cc([C@H](C)C(=O)O)ccc2c1 [NAPROXEN] | – | > 50 | – | –
COc1ccc2cc(CC(=O)O)ccc2c1 [6-METHOXY-2-NAPHTHYLACETIC ACID] | – | – | 5 | –
COc1ccc2cc([C@H](C)C(=O)OCCC3(C)Cc4c(C)c(O)c(C)c(C)c4O3)ccc2c1 (stereo in doubt; 2b) | 5.2 | 16.6 | – | –
COc1ccc2cc(C(C)C(=O)OCCC3(C)CCc4c(C)c(OC)c(C)c(C)c4O3)ccc2c1 (stereo not drawn) | 14000 | 25 | – | –
COc1ccc2cc([C@H](C)C(=O)OCCC3(C)CCc4c(C)c(O)c(C)c(C)c4O3)ccc2c1 (stereo partly drawn) | 7.66 | 12.9 | – | –
COc1ccc2cc(CC(=O)OCCC3(C)CCc4c(C)c(O)c(C)c(C)c4O3)ccc2c1 (stereo not drawn) | 4.5 | – | 44 | –
COc1ccc2cc(C(C)C(=O)NCCC3(C)Cc4c(C)c(O)c(C)c(C)c4O3)ccc2c1 (stereo not drawn) | 5.6 | 1.9 | – | –
COc1ccc2cc(C(C)C(=O)OCCC3(C)CCc4c(C)c(OC(C)=O)c(C)c(C)c4O3)ccc2c1 (stereo not drawn) | 4.5 | 11.5 | – | –
VITAMIN E [listing 2 of 2 here] | – | – | – | 22
COc1ccc2cc(C(C)C(=O)NCC3(C)CCc4c(C)c(O)c(C)c(C)c4O3)ccc2c1 (stereo not drawn) | 3.99 | 4.3 | – | –
COc1ccc2cc([C@@H](C)C(=O)OCC[C@@]3(C)CCc4c(C)c(O)c(C)c(C)c4O3)ccc2c1 | – | 22 | – | –
COc1ccc2cc(C(C)C(=O)NCC3(C)CCc4c(C)c(OC(C)=O)c(C)c(C)c4O3)ccc2c1 (stereo not drawn) | 1.6 | 3.3 | – | –
COc1ccc2cc([C@H](C)C(=O)NCC3(C)CCc4c(C)c(OC(C)=O)c(C)c(C)c4O3)ccc2c1 (stereo partly drawn) | – | 4 | – | –

Further lines, with some results ahead:

IC50 [1] [µM] | Molecule | IC50 [2] [µM] | Inhibition [3] [%] | inhibition [4] [%]
4.67 | COc1ccc2cc(C(C)C(=O)NCCC3(C)CCc4c(C)c(O)c(C)c(C)c4O3)ccc2c1 (stereo not drawn) | 7.4 | – | –
11.6 | COc1ccc2cc(C(C)C(=O)OCC[C@@]3(C)CCc4c(C)c(O)c(C)c(C)c4O3)ccc2c1 (single isomer, unassigned) | 11.7 | – | –
9.6 | COc1ccc2cc([C@H](C)C(=O)OCC[C@]3(C)CCc4c(C)c(O)c(C)c(C)c4O3)ccc2c1 | 16.4 | – | –
5170 | VITAMIN E [listing 1 of 2 here] | – | – | –
3.82 | Cc1c(C)c2c(c(C)c1O)CCC(C)(CCO)O2 (stereo not drawn) | – | 30 | –
4.87 | COc1ccc2cc([C@H](C)C(=O)OCCC3(C)Cc4c(C)c(O)c(C)c(C)c4O3)ccc2c1 (stereo in doubt; 2a) | 9.1 | – | –
4.83 | COc1ccc2cc(C(C)C(=O)OCC3(C)Cc4c(C)c(O)c(C)c(C)c4O3)ccc2c1 (stereo not drawn) | 7.3 | – | –
5.1 | COc1ccc2cc([C@H](C)C(=O)OCCC3(C)Cc4c(C)c(O)c(C)c(C)c4O3)ccc2c1 (stereo in doubt; 2c) | 16.4 | – | –
4.8 | COc1ccc2cc([C@@H](C)C(=O)NCC3(C)CCc4c(C)c(O)c(C)c(C)c4O3)ccc2c1 (stereo partly drawn) | 4.5 | – | –
